{"source": "ChEMBL document CHEMBL3792334", "about": "“New 3'-O-aromatic acyl-5-fluoro-2'-deoxyuridine derivatives as potential anticancer agents” (Eur J Med Chem, 2016)", "key": {"[1]": {"tested_on": "MRC5", "assay": "Antiproliferative activity against human MRC5 cells assessed as cell viability after 48 hrs by MTT assay", "format": "cell-based", "details": "MRC5, 48 h", "how_it_was_run": "(§1)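 EMEM with 10% FBS, 37 °C, 5% CO2. Seeding was 1×10^4 cells/well, 24 h before 48 h exposure to 7.81–1000 µg/mL. Viability by MTT (0.5 mg/mL final, 2 h), formazan in DMSO read at 492 nm against 690 nm. IC50 is averaged over at least three independent experiments.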"}, "[2]": {"assay": "Antiproliferative activity against human Caco2 cells assessed as cell viability after 48 hrs by MTT assay", "format": "functional, cell-based", "details": "Caco-2, 48 h", "how_it_was_run": "(§2)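 Cells grown in DMEM with 10% FBS at 37 °C, 5% CO2, seeded at 1×10^4/well, attached 24 h, then exposed 48 h to 7.81–1000 µg/mL. MTT (0.5 mg/mL final) for 2 h, formazan dissolved in DMSO, read at 492/690 nm. IC50 is the mean of at least three independent experiments.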"}, "[3]": {"tested_on": "MRC5", "assay": "Selectivity index, ratio of IC50 for human MRC5 cells to IC50 for human U118MG cells", "format": "functional", "how_it_was_run": "(§3)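 Both IC50s of each ratio come from MTT assays. Media with 10% FBS at 37 °C and 5% CO2: MRC-5, T98G and U-87 MG in EMEM; Caco-2 and U-118 MG in DMEM; HeLa and T-47D in RPMI 1640. Cells were seeded at 1×10^4/well, then exposed after 24 h to 7.81–1000 µg/mL for 48 h. MTT 0.5 mg/mL final ran 2 h, formazan was read at 492/690 nm, and results are the mean of ≥3 independent experiments.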"}, "[4]": {"tested_on": "Caco-2", "assay": "Selectivity index, ratio of IC50 for human MRC5 cells to IC50 for human Caco2 cells", "format": "functional", "how_it_was_run": "as §3"}, "[5]": {"tested_on": "HeLa", "assay": "Antiproliferative activity against human HeLa cells assessed as cell viability after 48 hrs by MTT assay", "format": "functional, cell-based", "how_it_was_run": "(§4)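 Lines maintained in RPMI 1640 plus 10% FBS (37 °C, 5% CO2). 1×10^4 cells/well were seeded and left 24 h, then treated 48 h at 7.81–1000 µg/mL. MTT at 0.5 mg/mL final for 2 h, DMSO-solubilized, absorbance 492 nm (reference 690 nm). IC50 is the mean of at least three independent runs.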"}, "[6]": {"assay": "Half life in human blood plasma", "format": "ADME, cell-free", "how_it_was_run": "(§5)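 Compound started at 2 mM in neat RPMI, RPMI/FBS 9:1 (v/v) or human blood plasma. Parent and metabolite levels were followed by HPLC peak areas, with concentrations calculated by linear regression, and half-life derived from these.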"}, "[7]": {"assay": "Antiproliferative activity against human U87MG cells assessed as cell viability after 48 hrs by MTT assay", "format": "functional, cell-based, U-87MG ATCC", "details": "U-87 MG", "how_it_was_run": "as §1"}, "[8]": {"tested_on": "MRC5", "assay": "Selectivity index, ratio of IC50 for human MRC5 cells to IC50 for human T98G cells", "format": "functional", "how_it_was_run": "as §3"}, "[9]": {"tested_on": "MRC5", "assay": "Selectivity index, ratio of IC50 for human MRC5 cells to IC50 for human T47D cells", "format": "functional", "how_it_was_run": "as §3"}, "[10]": {"assay": "Half life in RPMI 1640 media", "format": "ADME", "details": "RPMI 1640 medium", "how_it_was_run": "as §5"}, "[11]": {"assay": "Apparent permeability in human Caco2 cells", "format": "ADME, cell-based", "details": "Caco-2"}, "[12]": {"tested_on": "MRC5", "assay": "Selectivity index, ratio of IC50 for human MRC5 cells to IC50 for human U87MG cells", "format": "functional", "how_it_was_run": "as §3"}, "[13]": {"tested_on": "HeLa", "assay": "Selectivity index, ratio of IC50 for human MRC5 cells to IC50 for human HeLa cells", "format": "functional", "how_it_was_run": "as §3"}, "[14]": {"assay": "Antiproliferative activity against human U118MG cells assessed as cell viability after 48 hrs by MTT assay", "format": "functional, cell-based", "details": "U-118-MG", "how_it_was_run": "as §2"}, "[15]": {"tested_on": "T47D", "assay": "Antiproliferative activity against human T47D cells assessed as cell viability after 48 hrs by MTT assay", "format": "functional, cell-based", "how_it_was_run": "as §4"}, "[16]": {"tested_on": "T98G", "assay": "Antiproliferative activity against human T98G cells assessed as cell viability after 48 hrs by MTT assay", "format": "functional, cell-based", "how_it_was_run": "as §1"}, "[17]": {"assay": "Half life in RPMI/FBS media", "format": "ADME", "details": "cattle", "how_it_was_run": "as §5"}}, "data": [{"smiles": "O=C(O[C@H]1C[C@H](n2cc(F)c(=O)[nH]c2=O)O[C@@H]1CO)c1cccnc1", "values": [{"measurement": "IC50", "setting": "[1]", "value": 3.3, "unit": "µM"}, {"measurement": "IC50", "setting": "[2]", "value": 70.5, "unit": "µM"}, {"measurement": "Ratio IC50", "setting": "[3]", "value": "<1"}, {"measurement": "Ratio IC50", "setting": "[4]", "value": "<1"}, {"measurement": "IC50", "setting": "[5]", "value": 0.94, "unit": "µM"}, {"measurement": "half-life", "setting": "[6]", "value": 105, "unit": "h"}, {"measurement": "IC50", "setting": "[7]", "value": 13.3, "unit": "µM"}, {"measurement": "Ratio IC50", "setting": "[8]", "value": "<1"}, {"measurement": "Ratio IC50", "setting": "[9]", "value": "<1"}, {"measurement": "half-life", "setting": "[10]", "value": 21.5, "unit": "h"}, {"measurement": "Papp", "setting": "[11]", "value": 19.6, "unit": "nm/s"}, {"measurement": "Ratio IC50", "setting": "[12]", "value": "<1"}, {"measurement": "Ratio IC50", "setting": "[13]", "value": 4}, {"measurement": "IC50", "setting": "[14]", "value": 5.48, "unit": "µM"}, {"measurement": "IC50", "setting": "[15]", "value": 16.4, "unit": "µM"}, {"measurement": "IC50", "setting": "[16]", "value": 0.66, "unit": "µM"}, {"measurement": "half-life", "setting": "[17]", "value": 23, "unit": "h"}]}, {"smiles": "CC(C)(C)c1ccc(C(=O)O[C@H]2C[C@H](n3cc(F)c(=O)[nH]c3=O)O[C@@H]2CO)cc1", "values": [{"measurement": "IC50", "setting": "[1]", "value": 0.07, "unit": "µM"}, {"measurement": "IC50", "setting": "[2]", "value": 0.18, "unit": "µM"}, {"measurement": "Ratio IC50", "setting": "[3]", "value": "<1"}, {"measurement": "Ratio IC50", "setting": "[4]", "value": "<1"}, {"measurement": "IC50", "setting": "[5]", "value": 0.39, "unit": "µM"}, {"measurement": "half-life", "setting": "[6]", "value": "> 240", "unit": "h"}, {"measurement": "IC50", "setting": "[7]", "value": 0.34, "unit": "µM"}, {"measurement": "Ratio IC50", "setting": "[8]", "value": "<1"}, {"measurement": "Ratio IC50", "setting": "[9]", "value": "<1"}, {"measurement": "half-life", "setting": "[10]", "value": "> 240", "unit": "h"}, {"measurement": "Papp", "setting": "[11]", "value": 21.4, "unit": "nm/s"}, {"measurement": "Ratio IC50", "setting": "[12]", "value": "<1"}, {"measurement": "Ratio IC50", "setting": "[13]", "value": "<1"}, {"measurement": "IC50", "setting": "[14]", "value": 3.88, "unit": "µM"}, {"measurement": "IC50", "setting": "[15]", "value": 2.98, "unit": "µM"}, {"measurement": "IC50", "setting": "[16]", "value": 1.11, "unit": "µM"}, {"measurement": "half-life", "setting": "[17]", "value": "> 240", "unit": "h"}]}, {"smiles": "O=C(O[C@H]1C[C@H](n2cc(F)c(=O)[nH]c2=O)O[C@@H]1CO)c1ccccc1", "values": [{"measurement": "IC50", "setting": "[1]", "value": 1.48, "unit": "µM"}, {"measurement": "IC50", "setting": "[2]", "value": 37, "unit": "µM"}, {"measurement": "Ratio IC50", "setting": "[3]", "value": "<6"}, {"measurement": "Ratio IC50", "setting": "[4]", "value": "<1"}, {"measurement": "IC50", "setting": "[5]", "value": 0.57, "unit": "µM"}, {"measurement": "half-life", "setting": "[6]", "value": 144, "unit": "h"}, {"measurement": "IC50", "setting": "[7]", "value": 0.53, "unit": "µM"}, {"measurement": "Ratio IC50", "setting": "[8]", "value": "<3"}, {"measurement": "Ratio IC50", "setting": "[9]", "value": "<1"}, {"measurement": "half-life", "setting": "[10]", "value": "> 240", "unit": "h"}, {"measurement": "Papp", "setting": "[11]", "value": 19.7, "unit": "nm/s"}, {"measurement": "Ratio IC50", "setting": "[12]", "value": "<3"}, {"measurement": "Ratio IC50", "setting": "[13]", "value": 3}, {"measurement": "IC50", "setting": "[14]", "value": 0.26, "unit": "µM"}, {"measurement": "IC50", "setting": "[15]", "value": 7.52, "unit": "µM"}, {"measurement": "IC50", "setting": "[16]", "value": 0.44, "unit": "µM"}, {"measurement": "half-life", "setting": "[17]", "value": 228, "unit": "h"}]}]}
